Test results published in ChEMBL document CHEMBL1777764, “Synthesis and evaluation of 1-(1H-indol-3-yl)ethanamine derivatives as new antibacterial agents” (Bioorg Med Chem, 2011).
Converted amounts (≈) assume the structure as drawn.

Legend:
Type in all cases: functional
Staphylococcus aureus [1] = test: Antibacterial activity against Staphylococcus aureus CIP 65.6 after 18 hrs by broth microdilution method; conditions: CIP 65.6, 18 h
Summary of the method: (§1)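 MIC by broth microdilution per ISO 20776-1:2006 and CLSI M07-A8. Inoculum 10^6 cfu/ml in Mueller-Hinton broth with compound serially diluted, final concentrations 2 to 128 ug/ml, duplicate rows, no-drug growth control. Incubation 18 h at 37 °C. MIC taken as lowest concentration giving complete inhibition of visible growth. Each compound tested at least twice.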

Staphylococcus aureus [2] = test: Antibacterial activity against Staphylococcus aureus ATCC 25923 after 18 hrs by broth microdilution method; conditions: ATCC 25923, 18 h; summary of the method: as §1
[3] = system: Staphylococcus epidermidis; test: Antibacterial activity against Staphylococcus epidermidis CIP 81.55 after 18 hrs by broth microdilution method; conditions: CIP 81.55, 18 h; summary of the method: as §1
Streptococcus pneumoniae [4] = test: Antibacterial activity against Streptococcus pneumoniae ATCC 49619 after 18 hrs by broth microdilution method; conditions: ATCC 49619, 18 h
Summary of the method: (§2)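 MIC by broth microdilution per ISO 20776-1:2006 and CLSI M07-A8. Inoculum 10^6 cfu/ml in Mueller-Hinton broth […]. Compound serially diluted, final 2 to 128 ug/ml, duplicate rows, no-drug growth control. Read after 18 h at 37 °C as lowest concentration fully inhibiting visible growth. At least two experiments.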

Staphylococcus aureus [5] = test: Antibacterial activity against Staphylococcus aureus ATCC 29213 after 18 hrs by broth microdilution method; conditions: ATCC 29213, 18 h; summary of the method: as §1
Staphylococcus aureus [6] = test: Antibacterial activity against Staphylococcus aureus ATCC 6538 after 18 hrs by broth microdilution method; conditions: ATCC 6538, 18 h; summary of the method: as §1
Staphylococcus aureus [7] = test: Antibacterial activity against methicillin-resistant Staphylococcus aureus CIP 65.25 after 18 hrs by broth microdilution method; conditions: CIP 65.25, 18 h
Summary of the method: (§3)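 Broth microdilution following ISO 20776-1:2006 and CLSI M07-A8, in Mueller-Hinton broth. Inoculum was 10^6 cfu/ml, with compound serial dilutions spanning 2 to 128 ug/ml and a compound-free growth control well. Plates were incubated 18 h at 37 °C. MIC was the lowest concentration giving complete inhibition of visible growth. Each compound was tested at least twice.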

Streptococcus pneumoniae [8] = test: Antibacterial activity against Streptococcus pneumoniae ATCC 6303 after 18 hrs by broth microdilution method; conditions: ATCC 6303, 18 h; summary of the method: as §2
Staphylococcus aureus [9] = test: Antibacterial activity against Staphylococcus aureus CIP 103428 after 18 hrs by broth microdilution method; conditions: CIP 103428, 18 h; summary of the method: as §1
[10] = system: Staphylococcus epidermidis; test: Antibacterial activity against Staphylococcus epidermidis CIP 103627 after 18 hrs by broth microdilution method; conditions: CIP 103627, 18 h; summary of the method: as §1
Staphylococcus aureus [11] = test: Antibacterial activity against vancomycin intermediate Staphylococcus aureus […] after 18 hrs by broth microdilution method; summary of the method: as §3
[12] = system: Staphylococcus epidermidis; test: Antibacterial activity against Staphylococcus epidermidis ATCC 12228 after 18 hrs by broth microdilution method; conditions: ATCC 12228, 18 h; summary of the method: as §1
Staphylococcus aureus [13] = test: Antibacterial activity against Staphylococcus aureus ATCC 9144 after 18 hrs by broth microdilution method; conditions: ATCC 9144, 18 h; summary of the method: as §1
Staphylococcus aureus [14] = test: Antibacterial activity against methicillin-resistant Staphylococcus aureus ATCC 33592 after 18 hrs by broth microdilution method; conditions: ATCC 33592, 18 h; summary of the method: as §3

| Compound | MIC (Staphylococcus aureus [1]) [µg/mL] | MIC (Staphylococcus aureus [2]) [µg/mL] | MIC [3] [µg/mL] | MIC (Streptococcus pneumoniae [4]) [µg/mL] | MIC (Staphylococcus aureus [5]) [µg/mL] | MIC (Staphylococcus aureus [6]) [µg/mL] | MIC (Staphylococcus aureus [7]) [µg/mL] | MIC (Streptococcus pneumoniae [8]) [µg/mL] | MIC (Staphylococcus aureus [9]) [µg/mL] | MIC [10] [µg/mL] | MIC (Staphylococcus aureus [11]) [µg/mL] | MIC [12] [µg/mL] | MIC (Staphylococcus aureus [13]) [µg/mL] | MIC (Staphylococcus aureus [14]) [µg/mL] |
| --- | --- | --- | --- | --- | --- | --- | --- | --- | --- | --- | --- | --- | --- | --- |
| CC(c1c[nH]c2ccc(F)cc12)N(O)Cc1ccccc1 (stereo not given) | > 128 | > 128 | > 128 | > 128 | > 128 | > 128 | > 128 | > 128 | > 128 | > 128 | > 128 | > 128 | > 128 | > 128 |
| CC(C)(C)OC(=O)NCC(NO)c1c[nH]c2ccc(I)cc12 (stereo not given) | 32 (≈ 76.7 µM) | 32 (≈ 76.7 µM) | 64 (≈ 153 µM) |  | 32 (≈ 76.7 µM) | 32 (≈ 76.7 µM) |  |  | 32 (≈ 76.7 µM) | 64 (≈ 153 µM) |  | 64 (≈ 153 µM) | 32 (≈ 76.7 µM) |  |
| CC(C)(C)OC(=O)NCC(NO)c1c[nH]c2cccc(Br)c12 (stereo not given) | 128 (≈ 346 µM) | 128 (≈ 346 µM) | 128 (≈ 346 µM) |  | 128 (≈ 346 µM) | 128 (≈ 346 µM) |  |  | 128 (≈ 346 µM) | 128 (≈ 346 µM) |  | 128 (≈ 346 µM) | 128 (≈ 346 µM) |  |
| CC(C)CC(c1c[nH]c2ccc(Cl)cc12)N(O)Cc1ccccc1 (stereo not given) | > 128 | > 128 | > 128 | > 128 | > 128 | > 128 | > 128 | > 128 | > 128 | > 128 | > 128 | > 128 | > 128 | > 128 |
| CC(C)(C)OC(=O)NCC(NO)c1c[nH]c2cc(Br)ccc12 (stereo not given) | 64 (≈ 173 µM) | 64 (≈ 173 µM) | 64 (≈ 173 µM) |  | 64 (≈ 173 µM) | 64 (≈ 173 µM) |  |  | 64 (≈ 173 µM) | 64 (≈ 173 µM) |  | 64 (≈ 173 µM) | 64 (≈ 173 µM) |  |
| CC(C)CC(c1c[nH]c2ccc(I)cc12)N(O)Cc1ccccc1 (stereo not given) | > 128 | > 128 | > 128 | > 128 | > 128 | > 128 | > 128 | > 128 | > 128 | > 128 | > 128 | > 128 | > 128 | > 128 |
| CC(C)CC(c1c[nH]c2ccc(F)cc12)N(O)Cc1ccccc1 (stereo not given) | 64 (≈ 196 µM) | 64 (≈ 196 µM) | 64 (≈ 196 µM) | 128 (≈ 392 µM) | 64 (≈ 196 µM) | 64 (≈ 196 µM) | 128 (≈ 392 µM) | 128 (≈ 392 µM) | 64 (≈ 196 µM) | 64 (≈ 196 µM) | 128 (≈ 392 µM) | 64 (≈ 196 µM) | 64 (≈ 196 µM) | 128 (≈ 392 µM) |
| CC(C)(C)OC(=O)NCC(c1c[nH]c2ccccc12)N(O)Cc1ccccc1 (stereo not given) | > 128 | > 128 | > 128 | > 128 | > 128 | > 128 | > 128 | > 128 | > 128 | > 128 | > 128 | > 128 | > 128 | > 128 |
| CC(C)(C)OC(=O)NCC(c1c[nH]c2cccc(Br)c12)N(O)Cc1ccccc1 (stereo not given) | > 128 | > 128 | > 128 | > 128 | > 128 | > 128 | > 128 | > 128 | > 128 | > 128 | > 128 | > 128 | > 128 | > 128 |
| CC(C)(C)OC(=O)NCC(c1c[nH]c2ccc(F)cc12)N(O)Cc1ccccc1 (stereo not given) | > 128 | > 128 | > 128 | > 128 | > 128 | > 128 | > 128 | > 128 | > 128 | > 128 | > 128 | > 128 | > 128 | > 128 |
| CC(C)(C)OC(=O)NCC(NO)c1c[nH]c2ccc(Cl)cc12 (stereo not given) | 64 (≈ 196 µM) | 64 (≈ 196 µM) | 64 (≈ 196 µM) |  | 64 (≈ 196 µM) | 64 (≈ 196 µM) |  |  | 64 (≈ 196 µM) | 64 (≈ 196 µM) |  | 64 (≈ 196 µM) | 64 (≈ 196 µM) |  |
| CC(c1c[nH]c2ccc(I)cc12)N(O)Cc1ccccc1 (stereo not given) | > 128 | > 128 | > 128 | > 128 | > 128 | > 128 | > 128 | > 128 | > 128 | > 128 | > 128 | > 128 | > 128 | > 128 |
| CC(NO)c1c[nH]c2ccccc12 (stereo not given) | 128 (≈ 726 µM) | 128 (≈ 726 µM) | 64 (≈ 363 µM) |  | 128 (≈ 726 µM) | 128 (≈ 726 µM) |  |  | 128 (≈ 726 µM) | 64 (≈ 363 µM) |  | 64 (≈ 363 µM) | 128 (≈ 726 µM) |  |
| CC(c1c[nH]c2ccc(Cl)cc12)N(O)Cc1ccccc1 (stereo not given) | > 128 | > 128 | > 128 | > 128 | > 128 | > 128 | > 128 | > 128 | > 128 | > 128 | > 128 | > 128 | > 128 | > 128 |
| CC(NO)c1c[nH]c2ccc(Br)cc12 (stereo not given) | 64 (≈ 251 µM) | 64 (≈ 251 µM) | 64 (≈ 251 µM) |  | 64 (≈ 251 µM) | 64 (≈ 251 µM) |  |  | 64 (≈ 251 µM) | 64 (≈ 251 µM) |  | 64 (≈ 251 µM) | 64 (≈ 251 µM) |  |
| CC(C)(C)OC(=O)NCC(NO)c1c[nH]c2ccc(Br)cc12 (stereo not given) | 32 (≈ 86.4 µM) | 32 (≈ 86.4 µM) | 64 (≈ 173 µM) |  | 32 (≈ 86.4 µM) | 32 (≈ 86.4 µM) |  |  | 32 (≈ 86.4 µM) | 64 (≈ 173 µM) |  | 64 (≈ 173 µM) | 32 (≈ 86.4 µM) |  |
| CC(C)(C)OC(=O)NCC(NO)c1c[nH]c2ccccc12 (stereo not given) | > 128 | > 128 | > 128 |  | > 128 | > 128 |  |  | > 128 | > 128 |  | > 128 | > 128 |  |
| CC(c1c[nH]c2ccccc12)N(O)Cc1ccccc1 (stereo not given) | 128 (≈ 481 µM) | 128 (≈ 481 µM) | 64 (≈ 240 µM) |  | 128 (≈ 481 µM) | 128 (≈ 481 µM) |  |  | 128 (≈ 481 µM) | 64 (≈ 240 µM) |  | 64 (≈ 240 µM) | 128 (≈ 481 µM) |  |
| CC(C)CC(c1c[nH]c2ccc(Br)cc12)N(O)Cc1ccccc1 (stereo not given) | > 128 | > 128 | > 128 | > 128 | > 128 | > 128 | > 128 | > 128 | > 128 | > 128 | > 128 | > 128 | > 128 | > 128 |
| CC(c1c[nH]c2ccc(Br)cc12)N(O)Cc1ccccc1 (stereo not given) | > 128 | > 128 | > 128 | > 128 | > 128 | > 128 | > 128 | > 128 | > 128 | > 128 | > 128 | > 128 | > 128 | > 128 |
| CC(C)(C)OC(=O)NCC(NO)c1c[nH]c2cc(F)ccc12 (stereo not given) | > 128 | > 128 | > 128 |  | > 128 | > 128 |  |  | > 128 | > 128 |  | > 128 | > 128 |  |
| CC(C)(C)OC(=O)NCC(NO)c1c[nH]c2ccc(F)cc12 (stereo not given) | > 128 | > 128 | > 128 |  | > 128 | > 128 |  |  | > 128 | > 128 |  | > 128 | > 128 |  |
| CC(C)(C)OC(=O)NCC(c1c[nH]c2cc(F)ccc12)N(O)Cc1ccccc1 (stereo not given) | > 128 | > 128 | > 128 | > 128 | > 128 | > 128 | > 128 | > 128 | > 128 | > 128 | > 128 | > 128 | > 128 | > 128 |
| CC(NO)c1c[nH]c2ccc(F)cc12 (stereo not given) | 64 (≈ 330 µM) | 64 (≈ 330 µM) | 64 (≈ 330 µM) |  | 64 (≈ 330 µM) | 64 (≈ 330 µM) |  |  | 64 (≈ 330 µM) | 64 (≈ 330 µM) |  | 64 (≈ 330 µM) | 64 (≈ 330 µM) |  |
| CC(C)(C)OC(=O)NCC(NO)c1c[nH]c2cc(Cl)ccc12 (stereo not given) | 128 (≈ 393 µM) | 128 (≈ 393 µM) | > 128 |  | 128 (≈ 393 µM) | 128 (≈ 393 µM) |  |  | 128 (≈ 393 µM) | > 128 |  | > 128 | 128 (≈ 393 µM) |  |
